Compound activity (PubChem BioAssay)
This is a sample that favours compounds with a hit; in the whole collection about 3.5% have one here.
MrgX1 antagonist – antagonists of human MrgX1 receptor, primary screen, HEK293 cells, Fluo-4 calcium flux | 310,000 tested, 1.3% active | Mas-related G-protein coupled receptor member X1 (Homo sapiens), Q96LB2 | BAM8-22 antagonism; stronger effect = lower value | B-score at 10 µM;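 active means calcium-response B-score plate-corrected more than 3 library SD below zero, starting fluorescence within 5 deviations, no agonist response on first addition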;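 further: peak minus trough fluorescence over baseline after final BAM8-22 challenge near maximal dose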
Target sequence (Q96LB2 whole entry, looked up): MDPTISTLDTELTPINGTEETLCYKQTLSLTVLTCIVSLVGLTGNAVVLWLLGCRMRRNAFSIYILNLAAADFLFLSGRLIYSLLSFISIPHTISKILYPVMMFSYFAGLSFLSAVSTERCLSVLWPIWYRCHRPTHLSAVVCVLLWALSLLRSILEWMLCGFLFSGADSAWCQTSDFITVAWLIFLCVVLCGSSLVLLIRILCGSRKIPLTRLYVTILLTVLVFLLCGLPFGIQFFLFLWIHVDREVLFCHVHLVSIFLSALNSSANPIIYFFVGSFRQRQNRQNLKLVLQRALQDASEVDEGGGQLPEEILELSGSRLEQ
RGS4 inh – RGS4 inhibitors, primary screen, cell-based, HEK293 M3R inducible RGS4, calcium flux; Regulator of G-protein signaling 4 (Homo sapiens), P49798; Fluo-4 calcium flux; stronger effect = higher value; triggered by carbachol at its EC20; B-score at 10 µM; 310,000 tested, 0.45% active; AID 463165, 2010;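 active means B-score, a plate-corrected calcium signal, over three deviations above library mean, with baseline fluorescence within five deviations of library mean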;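 further: RGS4 expression induced by doxycycline in cells with stable M3 receptor; B-score is computed from the integrated fluorescence ratio over baseline after carbachol; higher B-score means a larger calcium signal and so more RGS4 inhibition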
Target sequence (P49798 whole entry, looked up): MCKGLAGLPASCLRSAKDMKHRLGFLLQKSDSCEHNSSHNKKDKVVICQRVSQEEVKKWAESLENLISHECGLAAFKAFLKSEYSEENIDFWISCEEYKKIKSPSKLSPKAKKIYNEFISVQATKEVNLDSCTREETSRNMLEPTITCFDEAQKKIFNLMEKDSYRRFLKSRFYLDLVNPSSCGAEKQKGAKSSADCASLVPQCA
RGS4 act – RGS4 potentiators or activators, primary screen, cell-based, HEK293 M3R inducible RGS4, calcium flux; carbachol calcium flux Fluo4; stronger effect = lower value; B-score at 10 µM; 310,000 tested, 0.92% active; AID 463111, 2010;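 active means B-score of the integrated calcium signal more than 4 SD below the library mean, with starting fluorescence not abnormally high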;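 further: negative B-score means reduced calcium response which marks RGS4 activation or potentiation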
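System: HEK293 FlpIn-TREx cells, stable M3R, doxycycline-inducible RGS4. Timing: overnight RGS4 induction, 30 min dye load 37 °C, 20 min compound RT. Also added: carbachol, ECmax concentration. Measured by: Fluo4 fluorescence kinetic imaging of calcium. Evaluation: integrated calcium ratio converted to B score.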
MrgX1 ag – agonists of human MrgX1 receptor, primary screen, HEK293 cells, Fluo-4 calcium flux | 310,000 tested, 0.44% active | Fluo-4 calcium fluorescence, agonist mode; stronger effect = higher value | B-score at 10 µM | AID 588627, 2011 | Mas-related G-protein coupled receptor member X1 (Homo sapiens), Q96LB2;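 active means calcium response B-score plate-corrected fluorescence ratio at least 3 library SD, with starting fluorescence B-score inside 5 SD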
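times = overnight plating, then 30 min 37 °C plus 30 min room-temperature dye loading | assay system = stable human MrgX1 HEK293 cell line | input = fifteen thousand cells per well | signal = kinetic calcium dye fluorescence, Fluo-4 NW | dosing = compound delivered in addition one of three | read-out = B-scored fluorescence response ratio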
MrgX1 allo act – positive allosteric modulators of MrgX1, primary screen, HEK293 cells, Fluo-4 calcium flux; FDSS; stronger effect = higher value; B-score at 10 µM; Mas-related G-protein coupled receptor member X1 (Homo sapiens), Q96LB2; 310,000 tested, 0.63% active;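 active means plate-corrected calcium response at least 3 library SD above typical, normal starting fluorescence, not activating the receptor alone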;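 further: compound read alongside a low EC10 to EC30 dose of BAM8-22 agonist; peak minus trough fluorescence over baseline measured at the second addition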
MrgX1 PAM conf – MrgX1 positive allosteric modulators, duplicate retest, confirmation, HEK293 cells, Fluo-4 calcium flux; shares compounds with MrgX1 allo act; Fluo-4 calcium fluorescence, FDSS; 1,200 tested, 13% active; activation (ratio percentage), % at 10 µM;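 active means ratio at least 3 SD above the weak peptide control, stable starting fluorescence, no direct agonism earlier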;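 further: compound followed by low BAM8-22 agonist challenge near EC20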
MrgX1 ant reconf – MrgX1 receptor antagonists, duplicate retest, confirmation, HEK293 cells, Fluo-4 calcium flux | 2,300 tested, 19% active | BAM8-22 calcium flux; stronger effect = lower value | remaining BAM8-22 calcium response % of control (stronger effect = lower value), % at 10 µM | shares compounds with MrgX1 antagonist;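 active means remaining agonist calcium response no higher than 100% minus 3 SD of agonist-only control wells, with starting fluorescence near control levels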;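 further: agonist BAM8-22 given at a near maximal EC90 to ECmax level; peak minus minimum fluorescence divided by baseline after agonist addition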
HEK293 Ca flux – nonspecific calcium signal in parental HEK293, confirmation, counter-screen for MrgX1 antagonist project, parental HEK293 cells, Fluo-4 calcium flux; shares compounds with MrgX1 antagonist; Fluo-4 calcium fluorescence, FDSS; fluorescence ratio F(max-min)/F0 at 10 µM; 4,000 tested, 2% active; AID 624111, 2012;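 active means duplicate-averaged calcium fluorescence ratio at least three times the standard deviation of buffer wells, a nonspecific response in parental cells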
HEK293 Ca counter – calcium response in parental HEK293 cells, primary screen, counter-screen for MrgX1 allosteric activator project, cell-based, Fluo-4 calcium flux, duplicate; AID 624114, 2012; shares compounds with MrgX1 antagonist; 4,000 tested, 0.4% active; fluorescence ratio F(max-min)/F0 at 10 µM; Fluo-4 fluorescence ratio; stronger effect = higher value;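 active means calcium fluorescence ratio, averaged over duplicates, at least 3 SD of the buffer-well ratio, meaning a nonspecific response in receptor-free cells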;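 further: untransfected parental HEK293 lacking MrgX1 used as counterscreen for MrgX1 allosteric activators; fluorescence change taken during the second addition on a kinetic imager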
HEK293 Ca cntr2 – calcium response in parental HEK293 cells, primary screen, counter-screen for MrgX1 agonist project, cell-based, Fluo-4 calcium flux, duplicate, agonist mode. Fluo-4 calcium fluorescence (FDSS); stronger effect = higher value. shares compounds with MrgX1 antagonist. fluorescence ratio F(max-min)/F0 at 10 µM. AID 624115, 2012. 4,000 tested, 8.7% active;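 active means calcium fluorescence ratio at least three times the spread of buffer wells, meaning a non-specific response in parental cells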
Numbers stand for hits; n = inactive; x = no result shown.

SMILES | MrgX1 antagonist | RGS4 inh | RGS4 act | MrgX1 ag | MrgX1 allo act | MrgX1 PAM conf | HEK293 Ca flux | HEK293 Ca counter | HEK293 Ca cntr2 | others
C=CCOc1c(CCC)cc(CCC)cc1C(N)=O | n | n | n | n | 24 | n | n | n | n
CC1(C)CC(=O)C(C=Nc2ccccc2C(=O)O)=C(O)C1 | n | n | n | n | n | x | x | x | x
O=C(CC1Sc2ccccc2NC1=O)OC(C(=O)NCCc1ccccc1)c1cccnc1 (centres undefined) | n | n | n | n | 8.5 | n | n | n | n
O=C(Cc1c(Cl)cccc1Cl)NC1=NCCS1 | n | n | n | n | n | x | x | x | x
COc1ccc(CCN2CCCn3c2nc2c3c(=O)n(C)c(=O)n2C)cc1OC | x | n | n | x | x | x | x | x | x
COc1ccc(Nc2cc3n(c(=O)n2)CCc2cc(OC)c(OC)cc2-3)cc1 | n | n | n | n | n | x | x | x | x
Cc1ccc(C)c(C(=O)COC(=O)c2ccccc2N2C(=O)C3C4CCC(C4)C3C2=O)c1 (centres undefined) | -6 | n | n | n | n | x | n | n | n | MrgX1 ant reconf=n
CCC(c1nnnn1Cc1cccs1)N1CCN(C(=O)c2ccco2)CC1 (centres undefined) | n | n | n | n | 7.11 | n | n | n | n
O=C(Cc1ccccc1[N+](=O)[O-])NCCCN1CCOCC1 | n | n | n | n | n | x | x | x | x
CC(C)(C)c1ccccc1OCC(=O)NCc1ccccc1 | n | n | n | n | n | x | x | x | x
O=C(NCCc1ccccc1)C(NS(=O)(=O)c1cccc2nsnc12)c1ccccc1 (centres undefined) | -4.7 | n | n | n | n | x | n | n | n | MrgX1 ant reconf=n
CCC1(CC)Cc2ccccc2C(N)=C1C#N | n | n | n | n | 15 | n | n | n | n
CC1CC(C)CN(C(=S)Nc2ccc(SC(F)F)cc2)C1 (centres undefined) | -5 | n | n | n | n | x | n | n | n | MrgX1 ant reconf=n
Cc1ccc(Cc2c(C)nc3nc(SCC(=O)NCCCN4CCCCC4)nn3c2C)cc1 | n | n | n | n | n | x | x | x | x
O=C(Nc1ccccc1)Nc1ccc(Cl)c(S(=O)(=O)N2CCOCC2)c1 | -8.1 | n | n | n | 7.7 | n | n | n | n | MrgX1 ant reconf=n
NC(=O)c1cc[n+](Cc2ccccc2Cl)cc1 | n | n | n | n | n | x | x | x | x
Cc1ccc2nc(SC(C)C(=O)N3CCOCC3)[nH]c2c1 (centres undefined) | n | n | n | n | 7.3 | n | n | n | n
CCOC(=O)c1ccc(NC(=S)NCCCN2CCCC2=O)cc1 | n | n | n | n | 8.55 | n | n | n | n
CNC(=O)CC1C(=O)N(c2ccc(Cl)cc2)C(=S)N1CCc1ccc(OC)c(OC)c1 (centres undefined) | n | n | n | n | 10.3 | n | n | n | n
Cc1cc(Cl)ccc1NC(=S)NCC(O)c1ccccc1 (centres undefined) | n | n | n | n | 22.3 | n | n | n | n
CCOc1ccccc1N(C(C)=O)S(=O)(=O)c1ccc(Cl)cc1 | n | n | n | n | n | x | x | x | x
Cc1cccn2c(=O)c(C=NCc3ccccc3)c(NCCO)nc12 | n | n | n | n | n | x | x | x | x
O=C(O)CSc1nnc(CNc2cccc(C(F)(F)F)c2)n1Cc1ccco1 | -7.36 | n | n | n | n | x | n | n | n | MrgX1 ant reconf=78.9%
Cc1ccccc1OC(C)C(=O)NCCC1=CCCCC1 (centres undefined) | n | n | n | n | 10.9 | n | n | n | n
COc1ccccc1-n1c(=O)c2c3c(sc2n2c(SC)nnc12)CCC3 | n | n | n | n | 15 | n | n | n | n
SMILES | MrgX1 antagonist | RGS4 inh | RGS4 act | MrgX1 ag | MrgX1 allo act | MrgX1 PAM conf | HEK293 Ca flux | HEK293 Ca counter | HEK293 Ca cntr2 | others
O=C(NCCc1nccs1)C1CCC(=O)N(CCc2ccc(Cl)cc2)C1 (centres undefined) | n | n | n | n | n | x | x | x | x
CCOC1=C/C(=C/c2c(N)n3nc(S(=O)(=O)CC)sc3nc2=O)C=CC1=O | n | n | n | n | 34 | n | 0.64 | n | 46
Cc1c(CCOC(=O)c2ccc([N+](=O)[O-])cc2)sc[n+]1CC(=O)c1ccccc1 | n | n | n | n | n | x | x | x | x
Cc1ccc(OCc2n[nH]c(=S)n2-c2ccccc2)cc1C | n | n | n | n | 8.7 | n | n | n | n
COc1ccc(OC)c(NC(=O)CCNC(=O)c2ccco2)c1 | n | n | n | n | n | x | x | x | x
CCN1CCCC1CNC(=O)c1cc(NC(C)=O)c(N(C)C)cc1OC (centres undefined) | -6.5 | n | n | n | n | x | n | n | n | MrgX1 ant reconf=n
CCN1CCN(c2ncnc3c2nnn3Cc2ccccc2)CC1 | -4.58 | n | n | n | n | x | n | n | n | MrgX1 ant reconf=n
Clc1ccc(-c2nnnn2-c2ccc(Cl)cc2)cc1 | n | n | n | n | 10.6 | n | n | n | n
CC(=O)Nc1ccc(S(=O)(=O)/N=C2/NC(=O)/C(=C\c3ccco3)S2)cc1 | n | n | n | n | n | x | x | x | x
CNc1nc(C)c([N+](=O)[O-])c(Nc2ccc(OC)cc2)n1 | n | n | n | n | n | x | x | x | x
COc1ccc(Cn2cc(C(=O)O)c(=O)c3ccccc32)cc1 | n | n | n | n | n | x | x | x | x
CCOC(=O)c1c(=O)n(O)c2ccc(OC)cc2[n+]1[O-] | n | n | n | n | n | x | x | x | x
O=c1[nH]c(Nc2ccccc2Cl)cc2ccccc12 | n | n | n | n | 8.05 | n | n | n | n
O=c1[nH]c(/C=C/c2ccc(Br)cc2)nc2ccccc12 | n | n | n | n | n | x | x | x | x
O=C(CCc1nnc2ccc(NCc3ccco3)nn12)Nc1cccc(F)c1 | n | n | n | n | n | x | x | x | x
CS(=O)(=O)Nc1ccc(C2=NN(C(=O)c3ccco3)C(c3ccccc3F)C2)cc1 (centres undefined) | n | n | n | n | n | x | x | x | x
O=C(Nc1ccc2nc3n(c(=O)c2c1)CCCCC3)C(=O)N1CCN(c2ccccc2)CC1 | n | n | n | n | n | x | x | x | x
